In ChEMBL document CHEMBL1156389, “Aglacins A-D, first representatives of a new class of aryltetralin cyclic ether lignans from Aglaia cordata” (J Nat Prod, 2001):
Activity calls are given as the source filed them. The calls are words filed in the database; no cut-off is given here.

Legend:
HL-60 = assay: Cytotoxicity against human HL60 cells at 2 mg/mL to 10 ng/mL by MTT assay; assay type: functional, cell-based
In short: (§1)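 Antiproliferative MTT assay on the human leukemia line HL-60, the human carcinoma line HELA and the KB line. Compounds were tested over 2 mg/mL to 10 ng/mL, in triplicate.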

HeLa = assay: Cytotoxicity against human HeLa cells at 2 mg/mL to 10 ng/mL by MTT assay; assay type: functional, cell-based; in short: as §1

Structure (SMILES) | Activity (HL-60) | Activity (HeLa)
COc1cc([C@@H]2c3c(cc(OC)c(OC)c3OC)C[C@@H]3COC[C@H]32)cc(OC)c1OC | inactive | inactive
COc1ccc([C@@H]2c3c(cc(OC)c(OC)c3OC)C[C@@H]3COC[C@H]32)cc1OC | inactive | inactive
COc1cc([C@H]2c3c(cc(OC)c(OC)c3OC)C(=O)[C@@H]3COC[C@@H]23)cc(OC)c1OC | inactive | inactive
COc1cc([C@@H]2c3c(cc(OC)c(OC)c3OC)[C@H](OC(C)=O)[C@@H]3COC[C@@H]23)cc(OC)c1OC | inactive | inactive
